Five molecules from ChEMBL document CHEMBL2375338, “Hydrolyzable tannins of tamaricaceous plants. V. Structures of monomeric-trimeric tannins and cytotoxicity of macrocyclic-type tannins isolated from Tamarix nilotica (1)” (J Nat Prod, 2013) can be followed below.

Data set [1] relates to HSC-4. As to the kind of experiment: Cytotoxicity against human HSC4 cells after 48 hrs by MTT assay. The following applies: HSC-4, 48 h. The format is functional. In short, it runs like this: (§1)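 Adherent cells seeded 5 × 10^3/well and grown 48 h, then medium replaced with fresh medium holding test compound (DMSO stock 20 mM; top well 100 μM, serial 2-fold dilutions, triplicate wells). After a further 48 h, cells were washed with PBS lacking Ca/Mg and given 0.2 mg/mL MTT for 4 h. Lysis was in DMSO and A540 was read. CC50 came from the dose–response curve.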

In data set [2] the test system is HL-60. As to the kind of experiment: Cytotoxicity against human HL60 cells after 48 hrs by trypan blue exclusion assay. The following applies: HL-60, 48 h.
The nature of data set [3]: Cytotoxicity against human HPC cells after 48 hrs by MTT assay. The format is cell-based. In short, it runs like this:
as §1
(Tetrazolium assays rely on reduction of a dye to a coloured formazan, in cell work by metabolically active cells.)

Data set [4] in a line: Cytotoxicity against human HPLF cells after 48 hrs by MTT assay. The format is cell-based. In a few lines:
as §1

The subject of data set [5] is HSC-3. As to the kind of experiment: Cytotoxicity against human HSC3 cells after 48 hrs by MTT assay. In kind it is functional. The following applies: HSC-3, 48 h. In short, it runs like this:
as §1

Data set [6] can be described thus: Cytotoxicity against human HGF cells after 48 hrs by MTT assay. The format is cell-based. In short, it runs like this:
as §1

Data set [7] deals with HSC-2. Description: Cytotoxicity against human HSC2 cells after 48 hrs by MTT assay. The format is functional. The following applies: HSC-2, 48 h. In short, it runs like this: as §1

On to `O=C1O[C@@H]2O[C@@H]3COC(=O)c4cc(O)c(O)c(O)c4-c4c(cc(O)c(O)c4O)C(=O)O[C@H]3[C@H](OC(=O)c3cc(O)c(O)c(O)c3)[C@H]2OC(=O)c2cc(O)c(O)c(O)c2Oc2cc(cc(O)c2O)C(=O)O[C@@H]2O[C@H](CO)[C@@H](O)[C@H](OC(=O)c3cc(O)c(O)c(O)c3)[C@H]2OC(=O)c2cc(O)c(O)c(O)c2Oc2c(O)cc1cc2O`, for which the half-maximal cytotoxic concentration (CC50) was determined as 26.6 µM in data set [1], 62 µM in data set [2], 20.8 µM in data set [5] and 20.2 µM in data set [7]. For the same molecule, the CC50 at 48 h was 80.3 µM in data set [3], more than 100 µM in data set [4] and more than 100 µM in data set [6].

`O=C1O[C@@H]2O[C@@H]3COC(=O)c4cc(O)c(O)c(O)c4-c4c(cc(O)c(O)c4O)C(=O)O[C@H]3[C@H](OC(=O)c3cc(O)c(O)c(O)c3)[C@H]2OC(=O)c2cc(O)c(O)c(O)c2Oc2c(O)cc(cc2O)C(=O)O[C@@H]2O[C@H](CO)[C@@H](O)[C@H](OC(=O)c3cc(O)c(O)c(O)c3)[C@H]2OC(=O)c2cc(O)c(O)c(O)c2Oc2cc1cc(O)c2O`: the CC50 in data set [1] is 24.5 µM; in data set [2], 70.8 µM; in data set [5], 21.9 µM; in data set [7], 18.5 µM. Further, the figures for the CC50 at 48 h in data set [3], in data set [4] and in data set [6] were 81 µM, more than 100 µM and more than 100 µM, respectively.

With `O=C1O[C@@H]2O[C@@H]3COC(=O)c4cc(O)c(O)c(O)c4-c4c(cc(O)c(O)c4O)C(=O)O[C@H]3[C@H](OC(=O)c3cc(O)c(O)c(O)c3)[C@H]2OC(=O)c2cc(O)c(O)c(O)c2Oc2cc(cc(O)c2O)C(=O)O[C@@H]2O[C@@H]3COC(=O)c4cc(O)c(O)c(O)c4-c4c(cc(O)c(O)c4O)C(=O)O[C@H]3[C@H](OC(=O)c3cc(O)c(O)c(O)c3)[C@H]2OC(=O)c2cc(O)c(O)c(O)c2Oc2c(O)cc1cc2O`, the half-maximal cytotoxic concentration (CC50) was 28.7 µM in data set [1], 54.2 µM in data set [2], 24.3 µM in data set [5] and 19.9 µM in data set [7]. Besides, the CC50 at 48 h is 84.3 µM in data set [3], more than 100 µM in data set [4] and 95 µM in data set [6].

For `O=C1O[C@@H]2O[C@@H]3COC(=O)c4cc(O)c(O)c(O)c4-c4c(cc(O)c(O)c4O)C(=O)O[C@H]3[C@H](OC(=O)c3cc(O)c(O)c(O)c3)[C@H]2OC(=O)c2cc(O)c(O)c(O)c2Oc2c(O)cc(cc2O)C(=O)O[C@@H]2O[C@@H]3COC(=O)c4cc(O)c(O)c(O)c4-c4c(cc(O)c(O)c4O)C(=O)O[C@H]3[C@H](OC(=O)c3cc(O)c(O)c(O)c3)[C@H]2OC(=O)c2cc(O)c(O)c(O)c2Oc2c(O)cc1cc2O`, the CC50 in data set [1] stood at 43 µM; in data set [2], 55.9 µM; in data set [5] it was 47.8 µM; in data set [7], 23 µM. Further, the 50% cytotoxic concentration (CC50) at 48 h in data set [3] was 88.3 µM; in data set [4], more than 100 µM; in data set [6] it was 93.6 µM.

In the case of `O=C1O[C@@H]2O[C@@H]3COC(=O)c4cc(O)c(O)c(O)c4-c4c(cc(O)c(O)c4O)C(=O)O[C@H]3[C@H](OC(=O)c3cc(O)c(O)c(O)c3)[C@H]2OC(=O)c2cc(O)c(O)c(O)c2Oc2cc(cc(O)c2O)C(=O)O[C@@H]2O[C@@H]3COC(=O)c4cc(O)c(O)c(O)c4-c4c(cc(O)c(O)c4O)C(=O)O[C@H]3[C@H](OC(=O)c3cc(O)c(O)c(O)c3)[C@H]2OC(=O)c2cc(O)c(O)c(O)c2Oc2cc(cc(O)c2O)C(=O)O[C@@H]2O[C@@H]3COC(=O)c4cc(O)c(O)c(O)c4-c4c(cc(O)c(O)c4O)C(=O)O[C@H]3[C@H](OC(=O)c3cc(O)c(O)c(O)c3)[C@H]2OC(=O)c2cc(O)c(O)c(O)c2Oc2c(O)cc1cc2O`, the CC50 in data set [1] was found to be 42.9 µM; in data set [2] it was 30.5 µM; in data set [5] it was 34.2 µM; in data set [7], 22.3 µM. Also, the CC50 at 48 h in data set [3] is 90.7 µM; in data set [4], more than 100 µM; in data set [6], 96.6 µM.

The term CC50 denotes the concentration at which the toxic effect on the cells reaches its halfway point. Read a high CC50 as lower toxicity to the cells.
